Experimental data of several laboratories.
Lines come from different studies, so protocols differ.
Target: Serine/threonine-protein kinase D3 (PRKD3, Homo sapiens, UniProt O94806)
Sequence (O94806 1-890, as in one of the studies): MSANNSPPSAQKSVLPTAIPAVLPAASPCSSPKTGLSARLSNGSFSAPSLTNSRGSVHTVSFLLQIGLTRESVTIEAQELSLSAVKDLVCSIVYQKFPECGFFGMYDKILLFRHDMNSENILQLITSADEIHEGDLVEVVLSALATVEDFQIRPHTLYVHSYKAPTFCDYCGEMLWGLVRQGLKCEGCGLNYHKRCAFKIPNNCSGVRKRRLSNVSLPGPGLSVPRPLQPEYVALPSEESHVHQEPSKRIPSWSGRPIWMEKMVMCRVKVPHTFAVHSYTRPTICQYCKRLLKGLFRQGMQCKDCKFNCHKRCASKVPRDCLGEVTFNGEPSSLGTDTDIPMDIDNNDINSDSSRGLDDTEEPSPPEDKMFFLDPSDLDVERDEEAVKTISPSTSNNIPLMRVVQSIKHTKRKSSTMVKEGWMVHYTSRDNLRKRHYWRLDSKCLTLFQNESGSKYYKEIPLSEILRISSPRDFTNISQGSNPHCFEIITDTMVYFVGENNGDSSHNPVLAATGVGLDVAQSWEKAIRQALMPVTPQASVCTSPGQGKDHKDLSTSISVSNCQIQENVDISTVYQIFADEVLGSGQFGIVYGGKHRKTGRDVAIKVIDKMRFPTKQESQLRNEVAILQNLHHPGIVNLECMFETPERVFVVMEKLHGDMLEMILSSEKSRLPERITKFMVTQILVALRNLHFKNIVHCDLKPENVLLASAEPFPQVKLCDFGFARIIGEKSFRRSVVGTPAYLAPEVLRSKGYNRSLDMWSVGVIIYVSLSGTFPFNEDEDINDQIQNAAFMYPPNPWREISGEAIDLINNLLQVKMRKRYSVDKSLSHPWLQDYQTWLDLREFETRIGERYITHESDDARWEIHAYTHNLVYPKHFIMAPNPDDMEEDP

SMILES	effect on	technique	concentration	remaining binding [%]
COc1ccnn2ncc(-c3ccnc(N(C)C)n3)c12	binding	–	1 µM	100
CNC(=O)[C@@H]1CC[C@@H](n2c(-c3ccc4cnccc4c3)nc3ccc(C(=O)NCc4cccc(C(N)=O)c4)cc32)C1	binding	competition with immobilised ligand	1 µM	91
COc1ncc2cc3ccccc3nc2c1C#N	cell-free assay	competition with immobilised ligand	5 µM	100
C[C@H]1CCN(c2nccc(-c3cnn4ncccc34)n2)C1	binding	–	1 µM	59
O=C(NCC1CCOCC1)c1n[nH]cc1NC(=O)c1c(F)cccc1F	binding	competition with immobilised ligand	1 µM	97
Nc1ncc2c(n1)-c1c([nH]c3ccc(C#CC4CC4)cc13)CCCC2	binding	competition with immobilised ligand	1 µM	61
c1cnn2ncc(-c3ccnc(N4CCC45COC5)n3)c2c1	binding	–	1 µM	71
COc1cccc(CNC(=O)c2nc3scc(COCc4ccc(C(=O)O)cc4)c3c(=O)[nH]2)c1	cell-free assay	competition with immobilised ligand	1 µM	100
CCN1CCN(Cc2ccc(C(=O)Nc3ccc(C)c(Oc4ccc5c(c4)CC(=O)N5)c3)cc2C(F)(F)F)CC1	binding	competition with immobilised ligand	1 µM	100
CN(C)c1nccc(-c2cnn3ncccc23)n1	binding	–	1 µM	100
CNCc1ccccc1-c1csc([C@@H](C)Nc2nc(C)nc3cc(OC)c(OC)cc23)c1	cell-free assay	competition with immobilised ligand	1 µM	92
O=C(c1ccc(Nc2ncc(Cl)c(-c3cc4ccccc4s3)n2)cc1)N1CCC(N2CCCC2)CC1	binding	competition with immobilised ligand	1 µM	18
N[C@@H]1CCN(c2nccc(-c3cnn4ncccc34)n2)C1	binding	–	1 µM	100
CNC(=O)c1ccc(Nc2ncc(C(F)(F)F)c(NCc3nccnc3N(C)S(C)(=O)=O)n2)cc1	cell-free assay	competition with immobilised ligand	0.1 µM	100
C[C@@H](c1ccc(-n2cnc3c(N)ncnc32)cc1)N1CCc2nn(C)c(Cc3ccccc3)c2C1=O	binding	competition with immobilised ligand	0.1 µM	85
O=C(O)[C@@H]1[C@@H](Cn2nnc3ccccc3c2=O)CC[C@H]1C(=O)c1ccc(OCCC2CCOCC2)cc1	cell-free assay	competition with immobilised ligand	1 µM	100
O=C(c1ccc(Nc2nccc(-c3cc4ccccc4s3)n2)cc1)N1CCC(N2CCCC2)CC1	binding	competition with immobilised ligand	1 µM	50
CS(=O)(=O)N1CCCC(NC(=O)[C@H](CCC2CCCCC2)NC(=O)c2ccc(CNC(=O)c3cnc4ccccn34)cc2)C1 (stereo partly drawn)	cell-free assay	competition with immobilised ligand	0.1 µM	90
Cc1cnc(Nc2ccc(C(=O)N3CCC(N4CCCC4)CC3)cc2)nc1-c1cc2ccccc2s1	binding	competition with immobilised ligand	1 µM	37
C[C@@H]1CN(c2cc(-c3n[nH]c4ccc(OC5(C)CC5)cc34)ncn2)C[C@H](C)O1	cell-free assay	competition with immobilised ligand	0.1 µM	82
CN(C)c1nccc(-c2cnc3ncccn23)n1	binding	–	1 µM	100
